Active and inactive are the calls of the source. The calls are words filed in the database; no cut-off is given here.
Legend:
[1] = biological target: D(2) dopamine receptor (Homo sapiens, UniProt P14416); assay: Agonist activity at human recombinant dopamine D2 receptor expressed in rat pituitary cells assessed as inhibition of forskolin-stimulated cAMP accumulation; type: functional, cell-based, Pituitary gland cell
[2] = biological target: D(3) dopamine receptor (Homo sapiens, UniProt P35462); assay: Agonist activity at human recombinant dopamine D3 receptor expressed in CHO cells assessed as inhibition of forskolin-stimulated cAMP accumulation; type: functional, cell-based
[3] = Stability in human hepatocytes; type: ADME, cell-based, Liver, Hepatocyte
Summary of the method: (§1)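 Rat, dog and human hepatocyte incubations; read-out was the disappearance half-life of parent compound, in minutes.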

[4] = Clearance in rat; type: ADME, organism-based; details: in vivo
[5] = biological target: T1, Muscarinic acetylcholine receptor M1 (Homo sapiens, UniProt P11229); assay: Binding affinity to human muscarinic M1 receptor
T1 sequence (P11229 whole entry): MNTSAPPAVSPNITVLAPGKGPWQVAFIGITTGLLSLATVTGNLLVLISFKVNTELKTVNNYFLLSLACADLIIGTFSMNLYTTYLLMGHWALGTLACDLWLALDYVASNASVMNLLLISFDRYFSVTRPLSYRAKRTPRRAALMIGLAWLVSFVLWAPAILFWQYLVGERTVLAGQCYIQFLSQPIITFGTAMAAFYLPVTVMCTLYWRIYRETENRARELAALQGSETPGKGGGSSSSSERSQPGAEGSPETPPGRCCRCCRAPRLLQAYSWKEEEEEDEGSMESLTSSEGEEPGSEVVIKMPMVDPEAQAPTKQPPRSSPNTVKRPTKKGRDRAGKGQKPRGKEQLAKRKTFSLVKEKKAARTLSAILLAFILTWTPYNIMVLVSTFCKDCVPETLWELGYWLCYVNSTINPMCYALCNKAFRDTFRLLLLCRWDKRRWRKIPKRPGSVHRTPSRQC

[6] = Distribution coefficient, log D at pH 7.4; type: physicochemical; details: octanol/water
[7] = Dissociation constant, pKa of the compound; type: physicochemical
[8] = Solubility of the compound; type: physicochemical
[9] = Apparent permeability across Caco-2 cells at 1 uM; type: ADME, cell-based; details: human
[10] = Protein binding in rat plasma; type: ADME, cell-free; details: read-out: PB (converted)
[11] = Protein binding in dog plasma; type: ADME, cell-free, Canis lupus familiaris; details: read-out: PB (converted)
[12] = Protein binding in human plasma; type: ADME, cell-free; details: read-out: PB (converted)
[13] = biological target: D(1A) dopamine receptor (Homo sapiens, UniProt P21728); assay: Binding affinity to dopamine D1 receptor
Summary of the method: (§2)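 Broad commercial ligand-binding panel profiling, including dopamine D1 and D5 receptors; reported as IC50.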

[14] = biological target: D(1B) dopamine receptor (Homo sapiens, UniProt P21918); assay: Binding affinity to dopamine D5 receptor; summary of the method: as §2
[15] = biological target: T2, 5-hydroxytryptamine receptor 1A (Homo sapiens) (UniProt P08908); assay: Binding affinity to human 5HT1A receptor at 100 nM
T2 sequence (whole entry): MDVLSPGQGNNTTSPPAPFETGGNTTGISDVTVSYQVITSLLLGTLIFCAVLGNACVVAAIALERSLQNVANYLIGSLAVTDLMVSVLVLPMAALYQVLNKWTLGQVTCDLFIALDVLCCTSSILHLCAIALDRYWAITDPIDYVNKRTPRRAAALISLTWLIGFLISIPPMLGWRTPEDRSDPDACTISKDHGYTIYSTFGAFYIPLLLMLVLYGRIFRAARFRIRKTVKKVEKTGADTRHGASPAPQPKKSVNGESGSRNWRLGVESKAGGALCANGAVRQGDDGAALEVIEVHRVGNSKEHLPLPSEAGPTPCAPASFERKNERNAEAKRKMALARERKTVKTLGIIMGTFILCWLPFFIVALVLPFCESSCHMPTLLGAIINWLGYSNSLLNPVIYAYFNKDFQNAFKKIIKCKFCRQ
Summary of the method: (§3)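 Single-concentration binding screen in the Cerep wide ligand profile panel at the human 5HT1A receptor. Read-out is percent binding activity at each test concentration.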

[16] = biological target: T2, 5-hydroxytryptamine receptor 1A (Homo sapiens); assay: Binding affinity to human 5HT1A receptor at 10 uM; summary of the method: as §3
[17] = biological target: T2, 5-hydroxytryptamine receptor 1A (Homo sapiens); assay: Agonist activity at human recombinant 5HT1A at 1 uM; type: functional
[18] = biological target: T3, 5-hydroxytryptamine receptor 1A (Homo sapiens, UniProt P08908); assay: Antagonist activity at human recombinant 5HT1A receptor; type: functional
T3 sequence (P08908 whole entry): T2 sequence (whole entry)

[19] = biological target: 5-hydroxytryptamine receptor 2A (Rattus norvegicus, UniProt P14842); assay: Binding affinity to rat 5HT2A receptor
[20] = biological target: T4, Alpha-1A adrenergic receptor (Rattus norvegicus, UniProt P43140); assay: Binding affinity to rat alpha-1A adrenergic receptor
T4 sequence (P43140 whole entry): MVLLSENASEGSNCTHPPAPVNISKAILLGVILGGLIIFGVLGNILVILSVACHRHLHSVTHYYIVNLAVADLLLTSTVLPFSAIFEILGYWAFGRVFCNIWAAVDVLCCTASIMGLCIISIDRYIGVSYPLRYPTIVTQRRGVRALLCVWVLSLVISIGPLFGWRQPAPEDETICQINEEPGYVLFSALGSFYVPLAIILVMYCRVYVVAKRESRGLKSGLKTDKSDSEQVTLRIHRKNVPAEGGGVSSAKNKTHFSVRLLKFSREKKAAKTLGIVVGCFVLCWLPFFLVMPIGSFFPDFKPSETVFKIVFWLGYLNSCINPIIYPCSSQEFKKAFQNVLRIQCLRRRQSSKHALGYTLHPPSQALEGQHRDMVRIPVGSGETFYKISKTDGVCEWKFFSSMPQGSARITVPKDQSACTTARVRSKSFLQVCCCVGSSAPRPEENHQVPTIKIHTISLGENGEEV

[21] = biological target: T5, Alpha-2A adrenergic receptor (Homo sapiens, UniProt P08913); assay: Binding affinity to human alpha-2A adrenergic receptor
T5 sequence (P08913 whole entry): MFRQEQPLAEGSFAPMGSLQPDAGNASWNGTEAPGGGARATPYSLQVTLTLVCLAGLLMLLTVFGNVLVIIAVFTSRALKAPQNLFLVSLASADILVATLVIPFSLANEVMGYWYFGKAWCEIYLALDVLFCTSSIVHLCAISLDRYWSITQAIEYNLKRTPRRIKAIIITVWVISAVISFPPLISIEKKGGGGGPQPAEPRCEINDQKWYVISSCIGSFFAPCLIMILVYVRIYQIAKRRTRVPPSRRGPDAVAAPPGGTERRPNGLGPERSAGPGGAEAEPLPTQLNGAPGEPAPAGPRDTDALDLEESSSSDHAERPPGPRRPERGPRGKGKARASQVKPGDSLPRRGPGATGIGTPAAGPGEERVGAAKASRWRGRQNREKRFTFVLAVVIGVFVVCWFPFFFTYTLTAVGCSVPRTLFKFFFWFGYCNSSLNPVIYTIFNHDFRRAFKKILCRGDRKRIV

[22] = biological target: Histamine H1 receptor (Homo sapiens, UniProt P35367); assay: Binding affinity to human histamine H1 receptor
[23] = Stability in rat hepatocytes; type: ADME, cell-based, Liver, Hepatocyte; summary of the method: as §1
[24] = Stability in dog hepatocytes; type: ADME, cell-based, Liver, Hepatocyte; summary of the method: as §1
[25] = Tmax in rat at 2 mg/kg administered by intranasal route; type: ADME, organism-based; set-up: dose 2 mg/kg; details: in vivo, inhaled or intranasal
Summary of the method: (§4)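 Rat study: compound freshly prepared in saline. An intravenous reference dose of 1 mg/kg was given as a bolus. Intranasal doses of 0.5 and 2 mg/kg were given as 20 µl into one nostril by pipette.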

[26] = Half life in rat at 2 mg/kg administered by intranasal route; type: ADME, organism-based; set-up: dose 2 mg/kg; details: in vivo, inhaled or intranasal; summary of the method: as §4
[27] = Intranasal bioavailability in rat at 2 mg/kg; type: ADME, organism-based; details: in vivo, inhaled or intranasal; summary of the method: as §4
[28] = Intranasal bioavailability in dog at 0.3 mg/kg; type: ADME, organism-based, Canis lupus familiaris; details: in vivo, inhaled or intranasal
Summary of the method: (§5)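 Dogs, male (n = 2) and female (n = 2). Compound freshly prepared in saline. The intravenous reference was a 10-min infusion at 3 ml/kg/h of a 0.2 mg/ml solution, giving a final dose of 0.1 mg/kg. Intranasal doses of 0.1 and 0.3 mg/kg were given as 100 µl into one nostril by spray device.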

[29] = biological target: Voltage-gated inwardly rectifying potassium channel KCNH2 (Homo sapiens, UniProt Q12809); assay: Displacement of dofetilide from hERG
[30] = test system: Canis familiaris; assay: Effect on male erectile dysfunction in sc dosed dog; type: functional, Canis lupus familiaris
Summary of the method: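 Animal models of male erectile dysfunction, with multiple subcutaneous dosing; ED50 expressed as free drug concentration.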

[31] = test system: Canis familiaris; assay: Toxicity in sc dog assessed as nausea upto […]; type: organism-based, Canis lupus familiaris; details: in vivo
[32] = test system: Canis familiaris; assay: Toxicity in sc dog assessed as emesis upto […]; type: organism-based, Canis lupus familiaris; details: in vivo
[33] = test system: Canis familiaris; assay: Toxicity in sc dog assessed as hypotensive effects upto […]; type: organism-based, Canis lupus familiaris; details: in vivo
[34] = Tmax in dog at 0.3 mg/kg; type: ADME, organism-based, Canis lupus familiaris; set-up: dose 0.3 mg/kg; details: in vivo; summary of the method: as §5
[35] = Half life in dog at 0.3 mg/kg; type: ADME, organism-based, Canis lupus familiaris; set-up: dose 0.3 mg/kg; details: in vivo; summary of the method: as §5
[36] = Clearance in human; type: ADME, organism-based; details: in vivo

Chain of D(2) dopamine receptor (P14416 whole entry): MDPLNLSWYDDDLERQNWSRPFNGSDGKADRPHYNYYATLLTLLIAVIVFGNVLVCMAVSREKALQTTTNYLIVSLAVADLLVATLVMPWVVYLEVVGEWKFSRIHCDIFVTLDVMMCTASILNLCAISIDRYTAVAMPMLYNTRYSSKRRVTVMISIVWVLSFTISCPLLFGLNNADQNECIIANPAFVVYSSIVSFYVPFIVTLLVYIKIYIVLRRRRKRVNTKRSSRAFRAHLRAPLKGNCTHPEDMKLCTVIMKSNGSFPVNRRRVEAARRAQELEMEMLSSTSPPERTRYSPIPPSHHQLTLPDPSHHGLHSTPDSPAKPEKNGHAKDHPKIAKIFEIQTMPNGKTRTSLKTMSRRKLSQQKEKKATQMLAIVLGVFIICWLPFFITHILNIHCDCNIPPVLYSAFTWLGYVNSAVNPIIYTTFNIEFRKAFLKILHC
Chain of D(3) dopamine receptor (P35462 whole entry): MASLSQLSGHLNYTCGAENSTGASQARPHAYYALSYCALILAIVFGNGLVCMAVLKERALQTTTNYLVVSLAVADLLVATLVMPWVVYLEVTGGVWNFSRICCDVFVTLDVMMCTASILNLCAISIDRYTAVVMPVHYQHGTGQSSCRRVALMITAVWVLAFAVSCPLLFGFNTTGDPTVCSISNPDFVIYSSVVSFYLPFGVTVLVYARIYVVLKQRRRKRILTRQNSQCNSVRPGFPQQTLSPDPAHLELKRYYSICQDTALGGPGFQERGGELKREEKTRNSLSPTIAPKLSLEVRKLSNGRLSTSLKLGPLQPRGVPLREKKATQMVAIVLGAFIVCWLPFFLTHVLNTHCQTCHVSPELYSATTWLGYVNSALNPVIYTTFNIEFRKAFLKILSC
Chain of D(1B) dopamine receptor (P21918 whole entry): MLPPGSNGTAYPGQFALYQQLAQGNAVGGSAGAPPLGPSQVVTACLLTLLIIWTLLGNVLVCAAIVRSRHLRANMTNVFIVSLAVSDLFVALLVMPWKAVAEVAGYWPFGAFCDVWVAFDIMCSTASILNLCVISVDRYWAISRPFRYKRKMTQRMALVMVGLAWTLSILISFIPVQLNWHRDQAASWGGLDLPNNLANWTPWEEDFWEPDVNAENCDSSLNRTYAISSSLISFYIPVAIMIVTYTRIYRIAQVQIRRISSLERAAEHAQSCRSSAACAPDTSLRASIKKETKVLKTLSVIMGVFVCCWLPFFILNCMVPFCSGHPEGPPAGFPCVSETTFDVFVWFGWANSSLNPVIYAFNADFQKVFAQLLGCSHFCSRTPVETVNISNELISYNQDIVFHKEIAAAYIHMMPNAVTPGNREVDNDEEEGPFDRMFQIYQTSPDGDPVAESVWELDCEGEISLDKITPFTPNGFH
Chain of Voltage-gated inwardly rectifying potassium channel KCNH2 (Q12809 whole entry): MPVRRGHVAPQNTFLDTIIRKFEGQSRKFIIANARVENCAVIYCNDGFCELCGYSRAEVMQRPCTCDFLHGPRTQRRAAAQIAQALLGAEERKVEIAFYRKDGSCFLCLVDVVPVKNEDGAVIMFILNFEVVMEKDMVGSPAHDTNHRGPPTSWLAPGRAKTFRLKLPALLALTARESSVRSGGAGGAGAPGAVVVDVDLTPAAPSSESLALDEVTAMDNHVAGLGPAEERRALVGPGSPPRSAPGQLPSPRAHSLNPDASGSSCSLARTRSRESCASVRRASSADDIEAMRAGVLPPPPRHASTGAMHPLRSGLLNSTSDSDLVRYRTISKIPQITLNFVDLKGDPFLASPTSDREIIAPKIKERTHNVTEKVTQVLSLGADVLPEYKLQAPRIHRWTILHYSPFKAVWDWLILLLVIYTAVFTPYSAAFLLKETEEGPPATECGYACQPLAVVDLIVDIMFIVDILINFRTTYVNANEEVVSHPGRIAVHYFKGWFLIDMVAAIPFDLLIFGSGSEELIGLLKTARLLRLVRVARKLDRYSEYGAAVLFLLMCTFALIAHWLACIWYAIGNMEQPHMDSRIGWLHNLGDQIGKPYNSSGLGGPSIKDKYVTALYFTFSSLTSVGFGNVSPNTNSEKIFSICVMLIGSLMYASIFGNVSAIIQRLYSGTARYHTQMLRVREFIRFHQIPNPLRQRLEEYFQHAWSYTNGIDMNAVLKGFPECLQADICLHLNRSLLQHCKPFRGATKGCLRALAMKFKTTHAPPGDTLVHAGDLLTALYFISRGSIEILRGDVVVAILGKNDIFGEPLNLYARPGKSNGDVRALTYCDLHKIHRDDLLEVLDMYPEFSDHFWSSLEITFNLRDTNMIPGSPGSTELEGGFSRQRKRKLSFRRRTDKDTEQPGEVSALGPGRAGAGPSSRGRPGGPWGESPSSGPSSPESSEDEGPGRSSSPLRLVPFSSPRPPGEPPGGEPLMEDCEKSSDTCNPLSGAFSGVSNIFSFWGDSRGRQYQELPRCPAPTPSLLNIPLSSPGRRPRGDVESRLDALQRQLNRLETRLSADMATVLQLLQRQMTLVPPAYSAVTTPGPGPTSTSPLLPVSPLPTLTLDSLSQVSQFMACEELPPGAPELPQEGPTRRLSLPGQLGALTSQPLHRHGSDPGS
Chain of 5-hydroxytryptamine receptor 2A (P14842 whole entry): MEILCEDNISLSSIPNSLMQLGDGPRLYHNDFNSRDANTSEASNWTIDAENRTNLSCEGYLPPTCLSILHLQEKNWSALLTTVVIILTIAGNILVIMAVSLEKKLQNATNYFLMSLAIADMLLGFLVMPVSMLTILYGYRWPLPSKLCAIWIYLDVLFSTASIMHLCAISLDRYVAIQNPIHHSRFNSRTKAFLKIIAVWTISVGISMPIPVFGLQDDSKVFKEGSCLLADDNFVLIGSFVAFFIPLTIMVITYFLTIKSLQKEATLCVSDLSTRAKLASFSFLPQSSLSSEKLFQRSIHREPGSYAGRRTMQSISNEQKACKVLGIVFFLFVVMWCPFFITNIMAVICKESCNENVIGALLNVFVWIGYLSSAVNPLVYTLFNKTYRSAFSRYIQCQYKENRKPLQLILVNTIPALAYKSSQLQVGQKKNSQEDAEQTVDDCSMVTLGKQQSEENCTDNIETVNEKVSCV
Chain of Histamine H1 receptor (P35367 whole entry): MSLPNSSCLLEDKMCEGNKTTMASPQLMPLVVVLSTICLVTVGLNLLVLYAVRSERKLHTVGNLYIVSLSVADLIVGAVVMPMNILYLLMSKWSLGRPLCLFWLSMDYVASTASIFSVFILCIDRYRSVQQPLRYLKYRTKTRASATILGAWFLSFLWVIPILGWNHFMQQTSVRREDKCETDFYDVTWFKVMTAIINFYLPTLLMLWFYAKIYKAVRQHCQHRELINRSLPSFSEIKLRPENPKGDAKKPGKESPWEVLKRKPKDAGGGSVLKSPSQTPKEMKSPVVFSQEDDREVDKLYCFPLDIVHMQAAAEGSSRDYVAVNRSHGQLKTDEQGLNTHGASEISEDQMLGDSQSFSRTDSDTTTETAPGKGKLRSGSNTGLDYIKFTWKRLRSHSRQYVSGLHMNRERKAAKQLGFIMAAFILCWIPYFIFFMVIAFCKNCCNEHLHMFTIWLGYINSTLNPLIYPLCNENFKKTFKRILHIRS
Chain of D(1A) dopamine receptor (P21728 whole entry): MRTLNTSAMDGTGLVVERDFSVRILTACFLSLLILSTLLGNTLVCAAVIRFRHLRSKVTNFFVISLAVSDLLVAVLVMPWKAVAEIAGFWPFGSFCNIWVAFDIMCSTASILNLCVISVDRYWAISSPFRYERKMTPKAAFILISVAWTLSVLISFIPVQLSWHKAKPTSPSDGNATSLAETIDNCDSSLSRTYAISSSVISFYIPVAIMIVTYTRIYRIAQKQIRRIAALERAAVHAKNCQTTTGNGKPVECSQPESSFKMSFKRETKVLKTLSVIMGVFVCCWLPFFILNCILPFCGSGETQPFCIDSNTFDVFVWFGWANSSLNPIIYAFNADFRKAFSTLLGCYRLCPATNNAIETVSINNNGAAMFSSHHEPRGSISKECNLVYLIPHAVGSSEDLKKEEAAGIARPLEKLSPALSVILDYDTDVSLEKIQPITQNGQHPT

## CCCN1CCO[C@H](c2ccc(F)c(O)c2)C1
[1]
  EC50: > 10000 nM
[2]
  EC50: 36 nM
  Emax: > 90%
[3]
  half-life: 21 min

## CCCN1CCOC(c2cccc(OC)c2)C1 (configuration not stated)
[1]
  EC50: > 10000 nM
[2]
  EC50: > 1000 nM

## CCCN1CCOC(c2ccc(F)c(O)c2)C1 (configuration not stated)
[2]
  EC50: 35 nM

## CCCN1CCO[C@H](c2cc(O)cc(O)c2)C1
[1]
  EC50: > 10000 nM
[2]
  EC50: 32 nM
  Emax: > 90%
[4]
  clearance: 188 mL/min/kg

## CCCN1CCOC(c2ccc(O)c(N)c2)C1 (configuration not stated)
[2]
  EC50: 40 nM

## CCCN1CCO[C@@H](c2cc(O)cc(O)c2)C1
[1]
  EC50: > 10000 nM
[2]
  EC50: > 10000 nM

## CCN1CCOC(c2cccc(O)c2)C1 (configuration not stated)
[1]
  EC50: > 30000 nM
[2]
  EC50: 547 nM

## CCCN1CCOC(c2cccc(SC)c2)C1 (configuration not stated)
[1]
  EC50: > 10000 nM
[2]
  EC50: > 1000 nM

## CC(=O)NCCCCN1CCOC(c2cccc(O)c2)C1 (configuration not stated)
[1]
  EC50: > 10000 nM
[2]
  EC50: > 10000 nM

## CCCN1CCO[C@@H](c2cccc(O)c2)C1
[1]
  EC50: > 10000 nM
[2]
  EC50: > 5000 nM

## CCCN1CCOC(c2ccc(O)c(C#N)c2)C1 (configuration not stated)
[2]
  EC50: > 1000 nM

## CCCN1CCOC(c2cccc(C(N)=O)c2)C1 (configuration not stated)
[2]
  EC50: > 1000 nM

## CCCN1CCOC(c2ccc(O)c(C(C)=O)c2)C1 (configuration not stated)
[2]
  EC50: > 1000 nM

## CCCN1CCO[C@H](c2cccc(O)c2)C1
[5]
  Ki: > 1000 nM
[1]
  EC50: > 10000 nM
[2]
  EC50: 8 nM
  Emax: > 90%
[6]
  logD: 1
[7]
  pKa: 7.4
[8]
  solubility: > 1000 mg/mL
[9]
  Papp at 1 µM: 38 ×10⁻⁶ cm/s
[10]
  fraction unbound: 0.59
[11]
  fraction unbound: 0.24
[12]
  fraction unbound: 0.35
[13]
  IC50: > 10000 nM
[14]
  IC50: > 10000 nM
[15]
  Activity: 16%
[16]
  Activity: 95%
[17]
  Activity: inactive
[18]
  IC50: > 20000 nM
[19]
  Ki: 970 nM
[20]
  Ki: > 1000 nM
[21]
  Ki: > 1000 nM
[22]
  Ki: > 2000 nM
[3]
  half-life: 61 min
[23]
  half-life: 28 min
[24]
  half-life: 18 min
[25]
  Tmax: 5 min
[26]
  half-life: 18 min
[27]
  bioavailability: 20%
[28]
  bioavailability: 33%
[29]
  Ki: > 4000 nM
[30]
  ED50: 0.2 nM
[31]
  Activity: Non-toxic
[32]
  Activity: Non-toxic
[33]
  Activity: Non-toxic
[34]
  Tmax: 5 min
[35]
  half-life: 96 min

## CCCN1CCOC(c2cccc(-c3ncc[nH]3)c2)C1 (configuration not stated)
[1]
  EC50: > 10000 nM
[2]
  EC50: > 1000 nM

## CC(C)(C)NCC(O)c1cc(O)cc(O)c1 (configuration not stated) [TERBUTALINE]
[36]
  clearance: 3.1 mL/min/kg

## CCCN1CCOC(c2cccc(CO)c2)C1 (configuration not stated)
[2]
  EC50: > 1000 nM

## CCCN(CCC)CCc1cccc2c1CC(=O)N2 [ROPINIROLE]
[1]
  EC50: 83 nM

## CCCN1CCOC(c2ccc(O)c(CO)c2)C1 (configuration not stated)
[2]
  EC50: > 1000 nM

## CCCN1CCOC(c2ccc(CO)c(O)c2)C1 (configuration not stated)
[2]
  EC50: > 5900 nM

## CCCN1CCOC(c2cc(O)cc(C#N)c2)C1 (configuration not stated)
[2]
  EC50: > 10000 nM

## CCCN1CCOC(c2cccc(NS(C)(=O)=O)c2)C1 (configuration not stated)
[1]
  EC50: > 1000 nM
[2]
  EC50: > 1000 nM

## CCCN1CCOC(c2cccc(N)c2)C1 (configuration not stated)
[1]
  EC50: > 1000 nM
[2]
  EC50: > 1000 nM

Reference: ChEMBL document CHEMBL1140586, “Design and synthesis of a functionally selective D3 agonist and its in vivo delivery via the intranasal route” (Bioorg Med Chem Lett, 2007)
